Reference: ChEMBL document CHEMBL3046036, “Bioactivity of the fungal metabolite (8R,16R)-(-)-pyrenophorin on graminaceous plants” (J Agric Food Chem, 2005)

Experiments:
Conditions in all cases: in vivo
Avena sterilis = test: Effect on chlorophyll content in Avena sterilis assessed as chlorophyll dissipation rate at 20 degC in the dark at 320 uM relative to control
Triticum aestivum = test: Effect on chlorophyll content in Triticum aestivum (wheat) assessed as chlorophyll dissipation rate at 20 degC in the dark at 320 uM relative to control
Avena fatua = test: Effect on chlorophyll content in Avena fatua assessed as chlorophyll dissipation rate at 20 degC in the dark at 320 uM relative to control
Hordeum vulgare = test: Effect on chlorophyll content in Hordeum vulgare (barley) assessed as chlorophyll dissipation rate at 20 degC and 12 hr photoperiod at 320 uM relative to control; type: ADME, organism-based
Procedure, shortened: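 Leaf sections were treated with 320 µM metabolite and incubated in the dark at 20 °C, with 16 tubes per treatment. Every 12 h, segments from one tube were split into four tubes and extracted in DMSO at 65 °C for 30 min. Extracts were read at A665, tissue was dried at 105 °C and weighed, and chlorophyll was expressed as A665 per g dry weight.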

Avena sativa = test: Effect on chlorophyll content in Avena sativa assessed as chlorophyll dissipation rate at 20 degC in the dark at 320 uM relative to control

Measured: Activity

C[C@@H]1CC[C@H](O)/C=C/C(=O)O[C@H](C)CC[C@H](O)/C=C/C(=O)O1 [(5S,8R,13S,16R)-(-)-PYRENOPHOROL]
Non-toxic: Avena sterilis | Triticum aestivum | Avena fatua | Hordeum vulgare | Avena sativa
